Assays:
Helix pomatia [1] = test: Ratio of Kinact to Ki for Helix pomatia type H1 recombinant sulfatase expressed in Escherichia coli
Outline: (§1)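 Snail sulfatase incubated at pH 7 with 0–500 µM 3-nitrophenyl sulfamate; residual activity plotted semi-logarithmically against time, and pseudo-first-order rates replotted against inactivator concentration to fit Ki and kinact (E + I ⇌ E·I → E–P).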

Haliotis corrugata [2] = test: Inhibition of abalone entrails type 8 recombinant sulfatase expressed in Escherichia coli by slow phase inactivation
Haliotis corrugata [3] = test: Inhibition of abalone entrails type 8 recombinant sulfatase expressed in Escherichia coli by fast phase inactivation
Haliotis corrugata [4] = test: Ratio of Kinact to Ki for abalone entrails type 8 recombinant sulfatase expressed in Escherichia coli by slow phase inactivation
Patella vulgata [5] = test: Ratio of Kinact to Ki for Patella vulgata type 5 recombinant sulfatase expressed in Escherichia coli
Outline: (§2)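 Limpet sulfatase at pH 7 with 0–12.5 mM sulfamate; semi-logarithmic plots of residual activity over time, inactivation rates replotted against concentration to give Ki and kinact.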

Patella vulgata [6] = test: Inhibition of Patella vulgata type 5 recombinant sulfatase expressed in Escherichia coli; outline: as §2
[7] = molecular target: Arylsulfatase (Pseudomonas aeruginosa (strain ATCC 15692 / PAO1 / 1C / PRS 101 / LMG12228)) (UniProt P51691); test: Inhibition of Pseudomonas aeruginosa recombinant arylsulfatase A expressed in Escherichia coli
Sequence of Arylsulfatase (Pseudomonas aeruginosa (strain ATCC 15692 / PAO1 / 1C / PRS 101 / LMG12228)) (P51691 whole entry): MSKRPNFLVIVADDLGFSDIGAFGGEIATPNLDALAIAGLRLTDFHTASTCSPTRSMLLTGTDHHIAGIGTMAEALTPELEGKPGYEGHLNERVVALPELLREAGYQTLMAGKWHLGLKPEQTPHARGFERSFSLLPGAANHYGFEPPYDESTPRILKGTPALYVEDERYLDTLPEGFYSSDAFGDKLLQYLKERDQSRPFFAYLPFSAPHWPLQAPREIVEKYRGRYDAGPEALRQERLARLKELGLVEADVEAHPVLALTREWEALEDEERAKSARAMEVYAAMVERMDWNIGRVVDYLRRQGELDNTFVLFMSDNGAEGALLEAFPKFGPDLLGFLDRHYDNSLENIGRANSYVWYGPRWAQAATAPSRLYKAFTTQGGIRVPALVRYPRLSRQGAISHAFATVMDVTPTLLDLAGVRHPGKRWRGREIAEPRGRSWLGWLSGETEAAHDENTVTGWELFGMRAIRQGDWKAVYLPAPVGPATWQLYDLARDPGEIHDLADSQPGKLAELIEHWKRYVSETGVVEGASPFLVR

Helix pomatia [8] = test: Inhibition of Helix pomatia type H1 recombinant sulfatase expressed in Escherichia coli; outline: as §1
[9] = molecular target: Arylsulfatase (Pseudomonas aeruginosa (strain ATCC 15692 / PAO1 / 1C / PRS 101 / LMG12228)) (UniProt P51691); test: Ratio of Kinact to Ki for Pseudomonas aeruginosa recombinant arylsulfatase A expressed in Escherichia coli
Patella vulgata [10] = test: Protection against inactivation in Patella vulgata type 5 recombinant sulfatase expressed in Escherichia coli assessed as ratio of residual enzyme activity to initial activity at 1 mM after 20 seconds using 4-nitrophenyl sulfate as substrate
Outline: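 Limpet sulfatase given 1 mM sulfamate at pH 7 with or without 79 mM 4-nitrophenyl sulfate; residual activity assayed 20 s after inactivator addition, expressed as vres/v0 against an untreated control.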

Haliotis corrugata [11] = test: Ratio of Kinact to Ki for abalone entrails type 8 recombinant sulfatase expressed in Escherichia coli by fast phase inactivation
Haliotis corrugata [12] = test: Protection against inactivation in abalone entrails type 8 recombinant sulfatase expressed in Escherichia coli assessed as ratio of residual enzyme activity to initial activity at 0.5 mM after 25 seconds using 4-nitrophenyl sulfate as substrate
Outline: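 Abalone sulfatase given 0.5 mM sulfamate at pH 7 with or without 30 mM 4-nitrophenyl sulfate; residual activity assayed 25 s after inactivator addition, expressed as vres/v0 against an untreated control.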

Haliotis corrugata [13] = test: Ratio of Vmax/Km for abalone entrails type 8 recombinant sulfatase expressed in Escherichia coli
Helix pomatia [14] = test: Ratio of Vmax/Km for Helix pomatia type H1 recombinant sulfatase expressed in Escherichia coli
Outline: (§3)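 Hydrolysis of potassium 4-nitrophenyl sulfate followed by release of 4-nitrophenol; Vmax is expressed per mg protein and Km in mM; Vmax/Km is derived from these.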

Patella vulgata [15] = test: Activity at Patella vulgata type 5 recombinant sulfatase expressed in Escherichia coli
Helix pomatia [16] = test: Activity at Helix pomatia type H1 recombinant sulfatase expressed in Escherichia coli assessed per mg of protein; outline: as §3
Haliotis corrugata [17] = test: Activity at abalone entrails type 8 recombinant sulfatase expressed in Escherichia coli
[18] = molecular target: Arylsulfatase (Pseudomonas aeruginosa (strain ATCC 15692 / PAO1 / 1C / PRS 101 / LMG12228)) (UniProt P51691); test: Ratio of Vmax/Km for Pseudomonas aeruginosa recombinant arylsulfatase A expressed in Escherichia coli; outline: as §3
Haliotis corrugata [19] = test: Activity at abalone entrails type 8 recombinant sulfatase expressed in Escherichia coli assessed per mg of protein
Outline: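 Crude limpet or abalone enzyme hydrolysing potassium 4-nitrophenyl sulfate; 4-nitrophenol release read at 410 nm; 10 mM α-cyclodextrin added to raise sensitivity (Δε410 14400 M−1 cm−1 at pH 7); Vmax per mg protein, Km in mM.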

Helix pomatia [20] = test: Activity at Helix pomatia type H1 recombinant sulfatase expressed in Escherichia coli; outline: as §3

Ratio (Helix pomatia [1])	T1/2 (Haliotis corrugata [2])	T1/2 (Haliotis corrugata [3])	Ratio (Haliotis corrugata [4])	Ratio (Patella vulgata [5])	T1/2 (Patella vulgata [6])	T1/2 [7]	T1/2 (Helix pomatia [8])	Ratio [9]	Ratio (Patella vulgata [10])	Ratio (Haliotis corrugata [11])	Ratio (Haliotis corrugata [12])	Vmax/Km (Haliotis corrugata [13])	Vmax/Km (Helix pomatia [14])	Km (Patella vulgata [15])	Vmax (Helix pomatia [16])	Km (Haliotis corrugata [17])	Vmax/Km [18]	Vmax (Haliotis corrugata [19])	Km (Helix pomatia [20])	SMILES
1.19 s⁻¹ mM⁻¹	257 s	10 s	0.0005 s⁻¹ mM⁻¹	0.038 s⁻¹ mM⁻¹	18 s	11 s	17 s	480 s⁻¹ mM⁻¹	0.91	0.043 s⁻¹ mM⁻¹	1.01									NS(=O)(=O)Oc1cccc([N+](=O)[O-])c1
												0.066	0.157	10 mM	0.319 mmol/min/mg	10.2 mM	7900	0.68 mmol/min/mg	2.03 mM	O=[N+]([O-])c1ccc(OS(=O)(=O)O)cc1

From ChEMBL document CHEMBL1154522, “Aryl sulfamates are broad spectrum inactivators of sulfatases: effects on sulfatases from various sources” (Bioorg Med Chem Lett, 2009)
